According to ChEMBL document CHEMBL1268974, “Synthesis and antitumour activity of glycyrrhetinic acid derivatives” (Bioorg Med Chem, 2010):
Activity calls are given as the source filed them. The rule behind the calls is not given here.

Legend:
[1] = Cytotoxicity against human 518A2 cells after 96 hrs by SRB assay; assay type: functional, cell-based; settings: 518A2, 96 h
[2] = tested on: 8505C; test: Cytotoxicity against human 8505C cells after 96 hrs by SRB assay; assay type: functional, cell-based
[3] = Cytotoxicity against human A253 cells after 96 hrs by SRB assay; assay type: functional, cell-based
[4] = tested on: A2780; test: Cytotoxicity against human A2780 cells after 96 hrs by SRB assay; assay type: functional, cell-based
[5] = tested on: A-431; test: Cytotoxicity against human A431 cells after 96 hrs by SRB assay; assay type: functional, cell-based; settings: A-431, 96 h
[6] = tested on: A549; test: Cytotoxicity against human A549 cells after 96 hrs by SRB assay; assay type: functional, cell-based
[7] = tested on: DLD-1; test: Cytotoxicity against human DLD1 cells after 96 hrs by SRB assay; assay type: functional, cell-based
[8] = tested on: FaDu; test: Cytotoxicity against human FADU cells after 96 hrs by SRB assay; assay type: functional, cell-based
[9] = tested on: HCT-116; test: Cytotoxicity against human HCT116 cells after 96 hrs by SRB assay; assay type: functional, cell-based; settings: HCT-116, 96 h
[10] = tested on: HCT-8; test: Cytotoxicity against human HCT8 cells after 96 hrs by SRB assay; assay type: functional, cell-based; settings: HCT-8, 96 h
[11] = tested on: HT-29; test: Cytotoxicity against human HT-29 cells after 96 hrs by SRB assay; assay type: functional, cell-based; settings: HT-29, 96 h
[12] = Cytotoxicity against human Lipo cells after 96 hrs by SRB assay; assay type: functional, cell-based
[13] = tested on: MCF7; test: Cytotoxicity against human MCF7 cells after 96 hrs by SRB assay; assay type: functional, cell-based
[14] = tested on: SW-1736; test: Cytotoxicity against human SW1736 cells after 96 hrs by SRB assay; assay type: functional, cell-based
[15] = tested on: SW480; test: Cytotoxicity against human SW480 cells after 96 hrs by SRB assay; assay type: functional, cell-based; settings: SW480, 96 h
[16] = tested on: A549; test: Induction of apoptosis in human A549 cells at IC90 concentration after 24 to 48 hrs using acridine orange/ethidium bromide dye by fluorescence microscopic analysis; assay type: functional, cell-based
How it was run: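 About 500,000 cells were seeded in flasks and grown for 24 h, then the medium was replaced with compound-containing medium. After 24–48 h, floating cells in the supernatant were pelleted, washed and resuspended in PBS, mixed with acridine orange/ethidium bromide and examined by fluorescence microscopy. Green nuclear fluorescence was scored as apoptotic and red nuclei as necrotic.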

[17] = Cytotoxicity against mouse NIH/3T3 cells after 96 hrs by SRB assay; assay type: cell-based; settings: NIH3T3, 96 h
[18] = tested on: A2780 (Homo sapiens); test: Induction of apoptosis in human A2780 cells assessed as DNA ladder formation at IC90 concentration after 24 hrs by agarose gel electrophoresis

| Compound | IC50 [1] | IC50 ([2]; Homo sapiens, 8505C, 96 h) | IC50 ([3]; Homo sapiens, A253, 96 h) | IC50 ([4]; Homo sapiens, A2780, 96 h) | IC50 [5] | IC50 ([6]; Homo sapiens, A549, 96 h) | IC50 ([7]; Homo sapiens, DLD-1, 96 h) | IC50 [8] | IC50 [9] | IC50 [10] | IC50 [11] | IC50 ([12]; Homo sapiens, Lipo, 96 h) | IC50 ([13]; Homo sapiens, MCF7, 96 h) | IC50 ([14]; Homo sapiens, SW-1736, 96 h) | IC50 [15] | also measured |
| --- | --- | --- | --- | --- | --- | --- | --- | --- | --- | --- | --- | --- | --- | --- | --- | --- |
| CC(C)OC(=O)[C@@]1(C)CC[C@]2(C)CC[C@]3(C)C(=CC(=O)[C@@H]4[C@@]5(C)CC[C@H](OC(=O)[C@@H](C)N)C(C)(C)[C@@H]5CC[C@]43C)[C@@H]2C1 | 5.48 µM | 3.51 µM | 3.5 µM | 1.7 µM | 3.11 µM | 3.17 µM | 5.67 µM | 5.48 µM | 4.82 µM | 3.32 µM | 3.47 µM | 4.73 µM | 3.52 µM | 3.46 µM | 3.47 µM | Activity [16]: Active |
| COC(=O)[C@@]1(C)CC[C@]2(C)CC[C@]3(C)C(=CC(=O)[C@@H]4[C@@]5(C)CC[C@H](OC(=O)[C@@H](C)N)C(C)(C)[C@@H]5CC[C@]43C)[C@@H]2C1 | 2.26 µM | 2.92 µM | 2.26 µM | 2.24 µM | 2.36 µM | 2.26 µM | 3.35 µM | 2.25 µM | 2.25 µM | 2.26 µM | 2.8 µM | 3.56 µM | 2.25 µM | 2.25 µM | 3.52 µM | – |
| CCOC(=O)[C@@]1(C)CC[C@]2(C)CC[C@]3(C)C(=CC(=O)[C@@H]4[C@@]5(C)CC[C@H](O)C(C)(C)[C@@H]5CC[C@]43C)[C@@H]2C1 | 25.2 µM | 24.6 µM | 25 µM | 27 µM | 23.4 µM | 22.7 µM | 28.1 µM | 23.8 µM | 21.6 µM | 43.4 µM | 22.1 µM | 27.7 µM | 18.6 µM | 13.4 µM | 19.1 µM | IC50 [17]: 23.7 µM |
| COC(=O)[C@@]1(C)CC[C@]2(C)CC[C@]3(C)C(=CC(=O)[C@@H]4[C@@]5(C)CC[C@H](OC(=O)CN)C(C)(C)[C@@H]5CC[C@]43C)[C@@H]2C1 [listing 1 of 3 here] | – | – | – | – | – | – | – | – | – | – | – | – | – | – | – | Activity [16]: Active |
| CC(C)OC(=O)[C@@]1(C)CC[C@]2(C)CC[C@]3(C)C(=CC(=O)[C@@H]4[C@@]5(C)CC[C@H](O)C(C)(C)[C@@H]5CC[C@]43C)[C@@H]2C1 | 18.2 µM | 14.2 µM | 15.8 µM | 24.9 µM | 32 µM | 14.4 µM | 27.6 µM | 14.4 µM | 26.4 µM | 24.1 µM | 16 µM | 15.9 µM | 16 µM | 12.8 µM | 15.3 µM | IC50 [17]: 32.4 µM |
| COC(=O)[C@@]1(C)CC[C@]2(C)CC[C@]3(C)C(=CC(=O)[C@@H]4[C@@]5(C)CC[C@H](OC(=O)[C@H](C)N)C(C)(C)[C@@H]5CC[C@]43C)[C@@H]2C1 [listing 1 of 3 here] | – | – | – | – | – | – | – | – | – | – | – | – | – | – | – | Activity [16]: Active |
| CCOC(=O)[C@@]1(C)CC[C@]2(C)CC[C@]3(C)C(=CC(=O)[C@@H]4[C@@]5(C)CC[C@H](OC(=O)[C@@H](C)N)C(C)(C)[C@@H]5CC[C@]43C)[C@@H]2C1 | 2.76 µM | 4.43 µM | 2.55 µM | 3.26 µM | 2.76 µM | 4.35 µM | 4.49 µM | 3.9 µM | 4.25 µM | 2.42 µM | 4.38 µM | 4.13 µM | 3.55 µM | 4.11 µM | 3.32 µM | – |
| COC(=O)[C@@]1(C)CC[C@]2(C)CC[C@]3(C)C(=CC(=O)[C@@H]4[C@@]5(C)CC[C@H](OC(=O)[C@H](C)N)C(C)(C)[C@@H]5CC[C@]43C)[C@@H]2C1 [listing 2 of 3 here] | – | – | – | – | – | – | – | – | – | – | – | – | – | – | – | IC50 ([2]; 8505c): 3.58 µM; IC50 ([3]; a253): 3.5 µM; IC50 ([4]; a2780): 2.31 µM; IC50 ([6]; a549): 3.52 µM; IC50 ([7]; dld-1): 3.61 µM; IC50 ([12]; lipo): 3.52 µM; IC50 ([13]; mcf7): 3.89 µM; IC50 ([14]; sw-1736): 3.98 µM |
| CC1(C)[C@@H](O)CC[C@]2(C)[C@H]3C(=O)C=C4[C@@H]5C[C@@](C)(C(=O)O)CC[C@]5(C)CC[C@@]4(C)[C@]3(C)CC[C@@H]12 [ENOXOLONE] | 83.9 µM | 86.5 µM | 80.8 µM | 74.6 µM | 79.6 µM | 82.8 µM | 81.2 µM | 84.5 µM | 78.8 µM | 78.9 µM | 80.1 µM | 81.4 µM | 84.7 µM | 76.9 µM | 86.8 µM | IC50 [17]: 18.5 µM; Activity [16]: Active |
| CC1(C)[C@@H](O)CC[C@]2(C)[C@H]3C(=O)C=C4[C@@H]5C[C@@](C)(C(=O)OCc6ccccc6)CC[C@]5(C)CC[C@@]4(C)[C@]3(C)CC[C@@H]12 | 18.2 µM | 8.1 µM | 10.7 µM | 20.3 µM | 23.6 µM | 6.15 µM | 22.7 µM | 5.48 µM | 20.6 µM | 25.2 µM | 11.5 µM | 11.5 µM | 13.5 µM | 2.74 µM | 6.17 µM | IC50 [17]: 21 µM |
| COC(=O)[C@@]1(C)CC[C@]2(C)CC[C@]3(C)C(=CC(=O)[C@@H]4[C@@]5(C)CC[C@H](OC(=O)CCN)C(C)(C)[C@@H]5CC[C@]43C)[C@@H]2C1 [listing 1 of 2 here] | – | – | – | – | – | – | – | – | – | – | – | – | – | – | – | IC50 ([2]; 8505c): 2.51 µM; IC50 ([3]; a253): 2.51 µM; IC50 ([4]; a2780): 1.56 µM; IC50 ([6]; a549): 1.61 µM; IC50 ([7]; dld-1): 3.52 µM; IC50 ([12]; lipo): 3.55 µM; IC50 ([13]; mcf7): 2.43 µM; IC50 ([14]; sw-1736): 2.48 µM |
| COC(=O)[C@@]1(C)CC[C@]2(C)CC[C@]3(C)C(=CC(=O)[C@@H]4[C@@]5(C)CC[C@H](O)C(C)(C)[C@@H]5CC[C@]43C)[C@@H]2C1 | 27.5 µM | 26.1 µM | 19.4 µM | 25.5 µM | 25.3 µM | 23.5 µM | 26.1 µM | 23.4 µM | 22.1 µM | 24.4 µM | 27.5 µM | 20.5 µM | 22.1 µM | 34.9 µM | 16.1 µM | IC50 [17]: 22.8 µM |
| CCOC(=O)[C@@]1(C)CC[C@]2(C)CC[C@]3(C)C(=CC(=O)[C@@H]4[C@@]5(C)CC[C@H](OC(=O)[C@H](C)N)C(C)(C)[C@@H]5CC[C@]43C)[C@@H]2C1 | 2.72 µM | 3.87 µM | 2.33 µM | 2.59 µM | 2.27 µM | 3.43 µM | 3.72 µM | 4.25 µM | 2.82 µM | 2.21 µM | 2.5 µM | 2.74 µM | 3.55 µM | 2.92 µM | 2.79 µM | – |
| CC(C)OC(=O)[C@@]1(C)CC[C@]2(C)CC[C@]3(C)C(=CC(=O)[C@@H]4[C@@]5(C)CC[C@H](OC(=O)[C@H](C)N)C(C)(C)[C@@H]5CC[C@]43C)[C@@H]2C1 | 5.09 µM | 3.49 µM | 3.51 µM | 2.08 µM | 3.49 µM | 3.43 µM | 5.54 µM | 5.39 µM | 5.03 µM | 5.13 µM | 4.6 µM | 3.53 µM | 3.52 µM | 3.54 µM | 3.5 µM | – |
| COC(=O)[C@@]1(C)CC[C@]2(C)CC[C@]3(C)C(=CC(=O)[C@@H]4[C@@]5(C)CC[C@H](OC(=O)[C@H](C)N)C(C)(C)[C@@H]5CC[C@]43C)[C@@H]2C1 [listing 3 of 3 here] | 3.54 µM | 4.31 µM | 3.61 µM | 2.98 µM | 3.48 µM | 2.77 µM | 4.49 µM | 4.52 µM | 2.74 µM | 2.8 µM | 2.87 µM | 4.3 µM | 3.54 µM | 3.22 µM | 3.52 µM | – |
| COC(=O)[C@@]1(C)CC[C@]2(C)CC[C@]3(C)C(=CC(=O)[C@@H]4[C@@]5(C)CC[C@H](OC(=O)CN)C(C)(C)[C@@H]5CC[C@]43C)[C@@H]2C1 [listing 2 of 3 here] | – | – | – | – | – | – | – | – | – | – | – | – | – | – | – | IC50 ([2]; 8505c): 5.71 µM; IC50 ([3]; a253): 5.5 µM; IC50 ([4]; a2780): 4.32 µM; IC50 ([6]; a549): 5.54 µM; IC50 ([7]; dld-1): 6.42 µM; IC50 ([12]; lipo): 5.92 µM; IC50 ([13]; mcf7): 5.73 µM; IC50 ([14]; sw-1736): 5.62 µM |
| COC(=O)[C@@]1(C)CC[C@]2(C)CC[C@]3(C)C(=CC(=O)[C@@H]4[C@@]5(C)CC[C@H](OC(=O)CCN)C(C)(C)[C@@H]5CC[C@]43C)[C@@H]2C1 [listing 2 of 2 here] | – | – | – | – | – | – | – | – | – | – | – | – | – | – | – | Activity [16]: Active; Activity [18]: Active |
| COC(=O)[C@@]1(C)CC[C@]2(C)CC[C@]3(C)C(=CC(=O)[C@@H]4[C@@]5(C)CC[C@H](OC(=O)CN)C(C)(C)[C@@H]5CC[C@]43C)[C@@H]2C1 [listing 3 of 3 here] | – | 7.45 µM | 6.26 µM | 5.99 µM | – | 6.42 µM | 8.59 µM | – | – | – | – | 7.54 µM | 7.1 µM | 6.33 µM | – | – |
